# An excerpt weighted towards active compounds, which were near 1.8% of everything screened.
# Cneo AK release: Cryptococcus neoformans cell lysis inducers, primary screen, AK release luminescence, single concentration; C. neoformans lysis, adenylate kinase release luminescence, 4 h; normalised: neutral wells 0, clomiphene wells 100; lysis activity, % at 15 µM; 0.2% of 360,000 active; AID 651654, 2012;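 active = mean lysis activity across replicates of at least 80%, whatever share of replicates individually reach that level; inactive = mean lysis activity below 80%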
#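 Assay system: log-phase C. neoformans yeast / Quantity: yeast cell density of 5 × 10^6 cells/mL / Medium: fresh YPD growth medium / Compound: single dose / Timing: static 4 h at 37 °C with compound, 1 h detection / Measured by: adenylate kinase release luminescence / Read-out: lysis from increased AK signal / Benchmarks: Clomiphene as positive lysis control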
# SUMO Mot1 rescue: yeast Mot1-301 growth rescue at high temperature, primary screen, SUMOylation pathway inhibitor project, S. cerevisiae, ATP luminescence, 38.5C. 1% of 320,000 active. AID 2716, 2010. growth rescue, % at 18.8 µM. S. cerevisiae Mot1-301 growth rescue; percent above DMSO median, 100 means doubled;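 active = every valid replicate shows activation above 250% relative to neutral control wells; inactive = the rest, any valid replicate at or below 250%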;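 also: OY570 slx delta 5 strain wells were the positive control but not used for scaling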
# Efflux pump inh: inhibitors of Candida efflux pumps in yeast, primary screen, S. cerevisiae, Nile Red, multiplex. S. cerevisiae Candida pump triplex. inhibition, % at 10 µM. 0.44% of 330,000 active;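 active = plate passing quality check with inhibition over a set limit, or well fluorescence over plate mean plus 4 SD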;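 also: Nile Red retained in pooled yeast measured as flow cytometry median fluorescence; 0% = buffer negative control and 100% = Enniatin B positive control; higher means more Nile Red kept so more efflux inhibition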
# C2C12 statin: suppressors of statin myotoxicity in C2C12 myotubes, primary screen, cell-based, single point, plate reader; 0.78% of 330,000 active; AID 602340, 2012; C2C12 myotubes + simvastatin, ATP luminescence, 48 h; scaled: DMSO 0, geranylgeraniol control 100; rescue of ATP level, % at 7.49 µM;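 active = mean ATP rescue above about 67%, or every replicate alone reaching that limit, limit read from the data, passing the limit was not always enough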;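 also: myotubes were challenged with 10 µM simvastatin during compound exposure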
# The depositor's hits bear a star; / = no result given.
SMILES,Cneo AK release,SUMO Mot1 rescue,Efflux pump inh,C2C12 statin
Cc1c(NC(=O)C(=O)/C=C(\O)c2ccc(Cl)cc2)c(=O)n(-c2ccccc2)n1C,/,294*,0,6
COc1ccc(N=Cc2sc(O)c3ccccc23)cc1,1,14,0,180*
CCC(CO)Oc1cc(NC(=O)Cc2ccccc2)c2ncn(C(C)C)c2c1 (centres undefined),3,-12,0,-2
FC(F)(F)c1cccc(-c2cc(C3CCNCC3)[nH]n2)c1,1,-5,0,-9
C[C@H]1CN([C@@H](C)CO)C(=O)Cc2cc(NC(=O)C3CC3)ccc2O[C@H]1CN(C)Cc1ccc(-c2ccccc2)cc1,112*,/,/,44
CCCNC(=O)N(C)C[C@@H]1Oc2cc(C3=CCCCC3)ccc2S(=O)(=O)N([C@H](C)CO)C[C@H]1C,-3,/,/,-32
CC1CCCCC1NC(=O)C1CCC(CNS(=O)(=O)c2ccc(F)cc2)CC1 (centres undefined),1,295*,0,9
OCc1nc2ccccc2n1CCCOc1ccccc1,/,-14,0,/
CCOc1c(S(=O)(=O)N2CCCC2)ccc(Cl)c1Cl,1,22,0,122*
Cc1ccc(N2C(N)=NC(N)=NC2(C)C)c(C)c1,0,-8,0,110*
Cc1ccccc1-c1ccc([C@@H]2[C@H](CO)N3CCCCN(S(=O)(=O)Cc4ccccc4)C[C@@H]23)cc1,8,/,/,-10
CCCNC(=O)N1C[C@H](O)COC[C@H]2O[C@H](CC(=O)N3CCN(C)CC3)CC[C@@H]21,118*,/,/,-29
COc1ccc(CC(=O)Nc2cccc(S(=O)(=O)N3CCOCC3)c2)cc1OC,-1,32,0,-9
C=CCn1c(-c2csc(-c3ccccc3)n2)n[nH]c1=S,2,30,0,77*
Cc1noc(C)c1S(=O)(=O)N(C)C[C@@H]1OCCCC[C@H](C)Oc2ccc(NC(=O)Cc3ccccc3)cc2C(=O)N([C@H](C)CO)C[C@H]1C,-1,/,/,/
CCC1=C(OC(=O)N(CC)CC)N2C(=O)OC(=NCc3ccccc3)[C@]2(C)[C@H]2C1=CC[C@H]1C(=O)N(c3ccccc3)C(=O)[C@H]12,0,19,0,4
O=C1c2ccccc2C(=O)N1CCCN1C(=O)c2ccccc2C1=O,0,/,/,-1
Cc1[nH]nc2c1C(c1ccsc1)C(C#N)=C(N)O2 (centres undefined),0,-10,0,141*
O=C(COC(=O)c1cc[n+]([O-])cc1)Nc1ccccc1Sc1ccccc1,0,15,0,7
C=CCc1ccc(OC)c(OC)c1,-1,864*,0,3
Cc1ccc(C2CCN(C(=S)NC3CCCCC3)C2)cc1 (centres undefined),119*,11,0,-25
C[C@H](CO)N1C[C@H](C)[C@@H](CN(C)C(=O)Nc2ccc3c(c2)OCO3)OCCCC[C@H](C)Oc2ccc(NC(=O)Nc3cccc4ccccc34)cc2C1=O,-1,/,/,19
COCCOC(=O)CSc1ncccc1-c1nc2cc(C)c(C)cc2[nH]1,-6,-1,0,-18
Oc1ccc(/C=N/n2cc(-c3ccccc3)[nH]c2=S)cc1,/,/,0,/
C=CCn1c(SCC(=O)NCCCC)nc2scc(-c3ccco3)c2c1=O,-1,-7,0,/
SMILES,Cneo AK release,SUMO Mot1 rescue,Efflux pump inh,C2C12 statin
C[C@H](CO)N1C[C@H](C)[C@@H](CN(C)C(=O)Nc2ccccc2)Oc2ncc(C#CC3CCCC3)cc2C1=O,2,/,/,78*
Cc1ccc(C2c3[nH]c4ccccc4c3C[C@H]3C(=O)N(c4ccccc4C(=O)N4CCC[C@H]4C(=O)O)C(=O)N23)cc1 (some centres undefined),-3,605*,0,12
CC(=O)Nc1ccc2nc(NC(=O)c3ccco3)sc2c1,-4,0,0,-11
COc1cc(NC(=O)c2ccccc2)c(OC)cc1Cl,4,-27,0,130*
Cc1cc(C)n(-c2nc3ccccc3c(=O)n2OCCOc2ccccc2)n1,2,-8,0,99*
CCOc1ccccc1N1CN(CC)CNC1=S,1,355*,0,0
COc1cc(=O)n(C)c2ccccc12,-1,-9,0,7
CCOC(=O)CN(C(=O)CSc1nnc2c(n1)[nH]c1ccc(F)cc12)c1ccccc1,-2,-13,0,121*

# Bioassay records as filed in PubChem.
